Published values of several laboratories.
Each line is one published result; the experiments were not run side by side.
Target: Serine/threonine-protein kinase 32C (STK32C, Homo sapiens, UniProt Q86UX6)

| SMILES | assay | setting | quantity | result |
| --- | --- | --- | --- | --- |
| O=C(Nc1cnn(-c2csc(C(=O)NC3COC3)c2)c1)Nc1ccccc1Cl | enzyme activity, inhibitor | 5 µM | remaining activity | 113% |
| Nc1ncnc2occ(-c3ccc(NC(=O)Nc4cc(C(F)(F)F)ccc4F)cc3)c12 | cell-free assay | 20 µM | remaining signal | 91% |
| COc1cc(Cl)c(C(=O)N[C@@H](CN[C@H]2CC[C@@H](N)CC2)Cc2ccc(C#N)cc2)cc1-c1ccc(CN[C@H](C)c2ccc(C)cc2)o1 | enzyme activity, inhibitor | 1 µM | remaining activity | 95% |
| CS(=O)(=O)Nc1cccc(-c2csc(NC(=O)CSc3nc4nccnc4c(=O)n3CCc3ccccc3)n2)c1 | enzyme activity, inhibitor | 10 µM | inhibition | -5% |
| Cc1ccc(C(=O)Nc2ccc(CN3CCN(C)CC3)c(C(F)(F)F)c2)cc1C#Cc1cnc2cccnn12 | enzyme activity | 23.5 nM | remaining activity | 100% |
| O=C(CSc1nc2nccnc2c(=O)n1CCc1ccccc1)Nc1nccs1 | enzyme activity, inhibitor | 10 µM | inhibition | -9% |
| COc1cccc2c(NCc3ccccc3)nc(-n3c(N)nc4ccccc43)nc12 | target engagement in cells, inhibitor, chemoproteomics | 20 mM | inhibition | 13.6% |
| O=C(Nc1cnn(-c2csc(C(=O)NC3COC3)c2)c1)Nc1c(F)cccc1Cl | enzyme activity, inhibitor | 5 µM | remaining activity | 90.7% |
| CCCCNc1ncc2c(-c3ccc(F)cc3)nn(C[C@H]3CC[C@H](N)CC3)c2n1 | target engagement in cells, inhibitor, chemoproteomics | 20 mM | inhibition | 55% |
| Cc1nc(C2CCN(C(=O)c3ccc(OC(F)(F)F)cc3N)CC2)c2ncc(N3CCN(C)CC3)cc2n1 | cell-free assay, competition with immobilised ligand | 1 µM | remaining binding | 100% |
| CN1CC(Oc2cnc(C#N)cc2-c2ccn3nc(NC(=O)C4CC4)cc3c2)C1 | enzyme activity, inhibitor | 1 µM | inhibition | -5% |
| CC(C)(O)[C@H]1CC[C@H](Nc2ccc3ncc(-c4cccc(C(F)(F)F)c4)n3n2)CC1 | enzyme activity, inhibitor | 1 µM | remaining activity | 83.2% |
| CN(C)C(=O)Cn1cc(-c2nc(C3(c4ccc(-c5cnc(N)nc5)cc4)CC3)no2)cn1 | cell-free assay, competition with immobilised ligand | 1 µM | remaining binding | 100% |
